Calls of active or inactive are those of the source.
Key:
[1] = molecular target: P2Y purinoceptor 6 (Rattus norvegicus) (UniProt Q63371); test: Effect on P2Y6 receptor-mediated cell motility in Wistar rat microglia assessed as formation of lamellipodia-like membrane ruffles at 10 uM after 5 mins
Method in brief: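 Cultured primary rat microglia stimulated 5 min with agonist, then fixed, permeabilized and phalloidin-stained; lamellipodia-like membrane ruffles scored by microscopy.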

[2] = molecular target: P2Y purinoceptor 6 (Rattus norvegicus) (UniProt Q63371); test: Effect on P2Y6 receptor-mediated cell motility in Wistar rat microglia at 100 uM by chemotaxis assay
Method in brief: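 Chemotaxis of cultured primary rat microglia toward agonist (100 μM) assessed in a Dunn chemotaxis chamber.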

[3] = Induction of phagocytosis in Wistar rat microglia assessed as uptake of microspheres at 100 uM after 20 mins by FACS; type: functional
Method in brief: (§1)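 Rat primary cultured microglia incubated with agonist for 20 min, with UDP tested at 5–1,000 μM, in the presence of fluorescent latex microspheres. Bead uptake is quantified by FACS, and results are expressed relative to uptake with 100 μM UDP alone. Values are means ± s.e.m. of about three or four experiments.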

Rattus norvegicus = test: Increase in P2Y6 receptor protein expression in Wistar rat brain at 10 mg/kg, ip after 72 hrs by Western blotting; type: functional, organism-based; parameters: dose 10 mg/kg
Method in brief: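 Rats given 10 mg kg⁻¹ i.p. (saline-injected controls); brains removed 72 h later and hippocampal P2Y₆ receptor protein quantified by western blot; 8 control and 7 treated experiments.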

Hippocampus [4] = test: Induction of neuronal loss in Wistar rat hippocampal CA1 region assessed as increase in number of microglia by immunohistochemical analysis; type: functional, tissue-based
Method in brief: (§2)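 Rats given 10 mg kg⁻¹ i.p.; 72 h later hippocampal sections double-stained with anti-NeuN (neurons) and anti-Iba1 (microglia) to assess CA1 and CA3 neuronal loss and microglial number.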

Hippocampus [5] = test: Induction of neuronal loss in Wistar rat hippocampal CA3 region assessed as increase in number of microglia by immunohistochemical analysis; type: functional, tissue-based; method in brief: as §2
Microglia [6] = test: Increase in P2Y6 receptor protein expression in Wistar rat microglia; type: functional, cell-based
Method in brief: (§3)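 Rats given 10 mg kg⁻¹ i.p.; brain sections immunostained for P2Y₆ receptor and co-stained for microglia (OX42), astrocytes (GFAP) or neurons (NeuN) to assess colocalization.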

Astrocyte = test: Increase in P2Y6 receptor protein expression in Wistar rat astrocytes; type: functional, cell-based; method in brief: as §3
Neuron [7] = test: Increase in P2Y6 receptor protein expression in Wistar rat neurons; type: functional, cell-based; method in brief: as §3
Hippocampus [8] = test: Upregulation of P2Y6 receptor mRNA signals in Wistar rat hippocampal CA3 region assessed as increase in number of microglia by in situ hybridization after 3 days; type: functional, tissue-based
Method in brief: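 Rats given 10 mg kg⁻¹ i.p.; 3 days later hippocampal sections probed by in situ hybridization with P2Y₆ antisense RNA probe, then stained with anti-Iba1 to identify microglia bearing receptor mRNA in CA3.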

Microglia [9] = test: Increase in phagocytosis in Wistar rat microglia assessed as uptake of microspheres by FACS; type: functional, cell-based
Method in brief: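 Cultured primary rat microglia incubated 20 min with fluorescent latex beads plus agonist (5–1,000 μM); bead uptake quantified by flow cytometry; three experiments.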

Microglia [10] = test: Reversal of increase drug-induced phagocytosis in Wistar rat microglia assessed as uptake of microspheres by FACS in presence of MRS2578; type: functional, cell-based
Method in brief: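 Microglia incubated 20 min with supernatant from hippocampal neurons treated ±100 μM kainate for 1 h, with or without 1 μM antagonist; fluorescent latex bead uptake measured by flow cytometry; at least four independent experiments.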

Neuron [11] = test: Increase in UTP level in Wistar rat hippocampal neuron at 10 mg/kg, ip by microdialysis; type: functional, organism-based; parameters: dose 10 mg/kg; settings: Hippocampus, TDE = time-dependent effect
Neuron [12] = test: Induction of neuronal loss in Wistar rat neurons at 10 mg/kg, ip after 2-3 days; type: functional, organism-based; parameters: dose 10 mg/kg
Hippocampus [13] = test: Induction of phagocytosis in Wistar rat hippocampal CA3 region assessed as increase in number of microglia at 10 mg/kg, ip; type: functional, organism-based; parameters: dose 10 mg/kg
Method in brief: (§4)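 Rats given 10 mg kg⁻¹ i.p.; fluorescent microspheres injected into hippocampal CA3, antagonist injected into CA3 (antisense/mismatch oligonucleotide into third ventricle); microspheres taken up or attached by anti-Iba1-stained microglia counted by confocal microscopy; ANOVA with Scheffe test.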

Hippocampus [14] = test: Reversal of drug-induced phagocytosis in Wistar rat hippocampal CA3 region assessed as increase in number of microglia at 10 mg/kg, ip in presence of MRS2578; type: functional, organism-based; parameters: dose 10 mg/kg; method in brief: as §4
Neuron [15] = test: Increase in UTP level in Wistar rat hippocampal neuron at 100 uM after 1 hr by HPLC in presence of ARL67156
[16] = molecular target: P2Y purinoceptor 6 (Rattus norvegicus) (UniProt Q63371); test: Activity at P2Y6 receptor in Wistar rat microglia assessed as inhibition of intracellular calcium concentration at 100 uM after 600 secs by ratiometric fura-2 fluorescence method in presence of xestospongin C; type: functional, cell-based
Method in brief: (§5)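 Cultured rat primary microglia. Intracellular Ca2+ measured as the change in the 340/380 nm Fura-2 fluorescence ratio after stimulation with 100 μM UDP, alone or with inhibitors. The maximal UDP-alone response is the control, and responses are expressed as percent of control. Values are means ± s.e.m. of 24–36 cells from at least three independent experiments.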

[17] = molecular target: P2Y purinoceptor 6 (Rattus norvegicus) (UniProt Q63371); test: Activity at P2Y6 receptor in Wistar rat microglia assessed as inhibition of intracellular calcium concentration at 100 uM by ratiometric fura-2 fluorescence method in presence of reactive blue 2; type: functional, cell-based; method in brief: as §5
[18] = molecular target: P2Y purinoceptor 6 (Rattus norvegicus) (UniProt Q63371); test: Activity at P2Y6 receptor in Wistar rat microglia assessed as inhibition of intracellular calcium concentration at 100 uM in presence of suramin by ratiometric fura-2 fluorescence method; type: functional, cell-based; method in brief: as §5
[19] = molecular target: P2Y purinoceptor 6 (Rattus norvegicus) (UniProt Q63371); test: Activity at P2Y6 receptor in Wistar rat microglia assessed as inhibition of intracellular calcium concentration at 100 uM by ratiometric fura-2 fluorescence method in presence of MRS2578; type: functional, cell-based; method in brief: as §5
[20] = molecular target: P2Y purinoceptor 6 (Rattus norvegicus) (UniProt Q63371); test: Effect on P2Y6 receptor-mediated cell motility in Wistar rat microglia assessed as formation of lamellipodia-like membrane ruffles at 100 uM after 5 mins
Method in brief: (§6)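 Rat primary cultured microglia stimulated for 5 min with 100 μM UDP or 10 μM ATP, then fixed, permeabilized and stained with phalloidin. Membrane ruffles and other actin structures are assessed by microscopy.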

Microglia [21] = test: Effect on formation of F-actin aggregation in Wistar rat microglia at 100 uM after 5 mins; type: functional, cell-based; method in brief: as §6
Microglia [22] = test: Effect on formation of filopodia-like protrusions in Wistar rat microglia at 100 uM after 5 mins; type: functional, cell-based; method in brief: as §6
Microglia [23] = test: Effect on formation of phagosome-like vacuoles in Wistar rat microglia at 100 uM after 5 mins; type: functional, cell-based; method in brief: as §6
Microglia [24] = test: Effect on formation of phagocytotic cup in Wistar rat microglia at 100 uM after 5 mins; type: functional, cell-based; method in brief: as §6
Microglia [25] = test: Induction of phagocytosis in Wistar rat microglia assessed as uptake of microspheres after 20 mins by FACS; type: functional, cell-based; method in brief: as §1
Microglia [26] = test: Reversal of drug-induced of phagocytosis in Wistar rat microglia at 100 uM in presence of reactive blue 2; type: functional
Method in brief: (§7)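 Rat primary cultured microglia stimulated with 100 μM UDP, with or without reactive blue 2 (30–100 μM), suramin (300 μM), MRS2578 (0.01–3 μM), thapsigargin (1 μM), staurosporine (5 μM) or U73122 (10 μM). Uptake of fluorescent latex microspheres during the 20-min incubation is quantified by FACS. Values are means ± s.e.m.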

Microglia [27] = test: Reversal of drug-induced of phagocytosis in Wistar rat microglia at 100 uM in presence of suramin; type: functional; method in brief: as §7
Microglia [28] = test: Reversal of drug-induced phagocytosis in Wistar rat microglia at 100 uM in presence of MRS2578; type: functional; method in brief: as §7
[29] = molecular target: T1, Cysteinyl leukotriene receptor 1 (Rattus norvegicus) (UniProt Q924T8); test: Agonist activity at CysLT1 receptor in Wistar rat microglia assessed as increase in intracellular calcium concentration at 30 uM by ratiometric fura-2 fluorescence method; type: functional, cell-based
T1 sequence (whole entry): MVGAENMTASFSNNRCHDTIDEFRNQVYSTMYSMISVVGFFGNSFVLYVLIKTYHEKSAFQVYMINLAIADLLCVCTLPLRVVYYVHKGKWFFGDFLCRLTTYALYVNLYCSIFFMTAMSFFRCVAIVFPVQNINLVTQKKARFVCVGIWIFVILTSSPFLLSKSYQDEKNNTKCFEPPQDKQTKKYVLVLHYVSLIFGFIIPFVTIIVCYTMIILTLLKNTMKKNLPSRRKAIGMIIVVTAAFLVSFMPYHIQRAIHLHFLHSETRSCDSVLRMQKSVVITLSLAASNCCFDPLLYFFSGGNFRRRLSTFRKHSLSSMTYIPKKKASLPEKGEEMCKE

Microglia [30] = test: Reversal of drug-induced phagocytosis in Wistar rat microglia at 100 uM in presence of U73122; type: functional, cell-based; method in brief: as §7
Microglia [31] = test: Reversal of drug-induced phagocytosis in Wistar rat microglia at 100 uM in presence of thapsigargin; type: functional, cell-based; method in brief: as §7
Microglia [32] = test: Reversal of drug-induced phagocytosis in Wistar rat microglia at 100 uM in presence of staurosporine; type: functional, cell-based; method in brief: as §7
[33] = molecular target: P2Y purinoceptor 6 (Rattus norvegicus) (UniProt Q63371); test: Agonist activity at P2Y6 receptor in Wistar rat microglia assessed as increase in intracellular calcium concentration by ratiometric fura-2 fluorescence method; type: functional, cell-based
Method in brief: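 Rat primary cultured microglia loaded with Fura-2. The rise in [Ca2+]i is read as the change in the 340/380 nm fluorescence ratio. UDP is applied over a concentration range, and the fraction of responding cells is also scored.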

[34] = molecular target: P2Y purinoceptor 6 (Rattus norvegicus) (UniProt Q63371); test: Activity at P2Y6 receptor in Wistar rat microglia assessed as inhibition of intracellular calcium concentration at 100 uM after 300 secs by ratiometric fura-2 fluorescence method in presence of U73122; type: functional, cell-based; method in brief: as §5
[35] = molecular target: P2Y purinoceptor 6 (Rattus norvegicus) (UniProt Q63371); test: Activity at P2Y6 receptor in Wistar rat microglia assessed as inhibition of intracellular calcium concentration at 100 uM after 600 secs by ratiometric fura-2 fluorescence method in presence of thapsigargin; type: functional, cell-based; method in brief: as §5

Measured: Activity

Chain of P2Y purinoceptor 6 (Rattus norvegicus) (Q63371 whole entry): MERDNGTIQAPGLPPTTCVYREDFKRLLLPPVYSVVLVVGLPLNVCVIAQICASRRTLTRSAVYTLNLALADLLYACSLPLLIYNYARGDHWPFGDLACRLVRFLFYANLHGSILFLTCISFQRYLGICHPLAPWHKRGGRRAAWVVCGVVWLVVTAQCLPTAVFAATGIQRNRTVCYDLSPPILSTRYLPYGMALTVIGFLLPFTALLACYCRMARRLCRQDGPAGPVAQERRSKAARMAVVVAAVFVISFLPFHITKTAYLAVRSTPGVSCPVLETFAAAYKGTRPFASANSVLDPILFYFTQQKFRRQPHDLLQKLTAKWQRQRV

Nc1ncnc2c1ncn2[C@@H]1O[C@H](COP(=O)(O)OP(=O)(O)OP(=O)(O)O)[C@@H](O)[C@H]1O
active: [1] | [2]

Nc1nc2c(ncn2[C@@H]2O[C@H](COP(=O)(O)OP(=O)(O)O)[C@@H](O)[C@H]2O)c(=O)[nH]1
49.7%: [3]

C=C(C)[C@H]1CN[C@H](C(=O)O)[C@H]1CC(=O)O [KAINIC ACID]
10.5 µM: Neuron [15]
inactive: Astrocyte | Neuron [7]
active: Rattus norvegicus | Hippocampus [4] | Hippocampus [5] | Microglia [6] | Hippocampus [8] | Microglia [9] | Microglia [10] | Neuron [11] tde | Neuron [12] | Hippocampus [13] | Hippocampus [14]

Nc1ncnc2c1ncn2[C@@H]1O[C@H](COP(=O)(O)OP(=O)(O)O)[C@@H](O)[C@H]1O [ADENOSINE DIPHOSPHATE]
0.3%: [3]

O=c1ccn([C@@H]2O[C@H](COP(=O)(O)OP(=O)(O)O)[C@@H](O)[C@H]2O)c(=O)[nH]1
inactive: [20] | [2]
active: [16] | [17] | [18] | [19] | Microglia [21] | Microglia [22] | Microglia [23] | Microglia [24] | Microglia [25] Dose-dependent effect | Microglia [26] | Microglia [27] | Microglia [28] | [29] | Microglia [30] | Microglia [31] | Microglia [32] | [33] Dose-dependent effect | [34] | [35]

— ChEMBL document CHEMBL1147977, “UDP acting at P2Y6 receptors is a mediator of microglial phagocytosis” (2007)
